CHO parental Ca = signal in parental CHO cells, OX1R antagonist counter-screen; AID 463079; 330,000 compounds, 0.63% hits; parental CHO-K1, ATP-induced calcium, Fluo-8 fluorescence; inhibition, % at 5.6 µM;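 active = inhibition above that plate's mean sample inhibition plus 3 SD, cut at about 26% in these data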
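Assay system – parental CHO cells · Reagent – ATP stimulus · Detection – intracellular calcium via Fluo-8 no-wash fluorescent dye · Evaluation – percent inhibition of ATP-evoked calcium rise, normalized to controls · Controls – ATP wells versus no-ATP DMSO wells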
V1R ag counter = counter-screen for oxytocin receptor agonists: human V1a receptor agonists; P37288; CHO-V1R cells, Fluo-8 calcium fluorescence, agonist mode; 0% DMSO, 100% 3 nM vasopressin; activation, % at 3 µM; 320,000 compounds, 0.25% hits; AID 2797;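 active = activation above the mean activation of all tested compounds plus 3 SD, per screening run, cut at about 20% in these data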;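 note: signal is peak over basal fluorescence ratio across a 100 second FLIPR read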
Target sequence (P37288 whole entry, looked up): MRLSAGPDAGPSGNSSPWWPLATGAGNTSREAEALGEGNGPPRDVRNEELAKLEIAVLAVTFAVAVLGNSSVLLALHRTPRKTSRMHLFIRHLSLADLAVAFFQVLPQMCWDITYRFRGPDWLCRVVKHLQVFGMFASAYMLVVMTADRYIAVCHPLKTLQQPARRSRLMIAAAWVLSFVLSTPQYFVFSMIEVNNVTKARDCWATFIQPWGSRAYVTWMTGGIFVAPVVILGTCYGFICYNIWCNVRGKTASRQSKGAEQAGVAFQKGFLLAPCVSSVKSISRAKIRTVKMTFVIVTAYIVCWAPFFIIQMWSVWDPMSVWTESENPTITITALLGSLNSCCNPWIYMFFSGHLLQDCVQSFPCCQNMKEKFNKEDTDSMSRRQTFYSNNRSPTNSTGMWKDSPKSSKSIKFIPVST
OXTR ag = human OXTR agonism. P30559. CHO-OTR cells, Fluo-8 calcium fluorescence; normalized: DMSO 0%, oxytocin 100%. activation, % at 3 µM. 320,000 compounds, 0.32% hits. AID 2435;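 active = activation above the mean of all tested compounds plus 3 SD, cutoff set per screening run, cut at about 20% in these data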;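 note: peak over basal fluorescence ratio from a 100 s FLIPR kinetic read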
OXTR potentiator = potentiates the human oxytocin receptor response | P30559 | CHO-OTR cells, Fluo-8 calcium fluorescence, potentiator mode; 0% = oxytocin EC15, 100% = EC100 | activation, % at 3 µM | 320,000 compounds, 0.061% hits;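 active = activation above that plate's cutoff, the mean activation of tested compounds plus 3 SD, cut at about 6.6% in these data, passing the limit was not always enough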
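System: human OTR in CHO cells / Also added: sub-maximal oxytocin, roughly EC15 / Control set: EC15 oxytocin low, 75 nM oxytocin high / Schedule: 6 min compound pre-incubation at room temperature, 100 s kinetic read / Compound: single-point 3.0 µM / Replication: singlicate / Technique: Fluo-8 calcium dye fluorescence / Read-out basis: % activation of max/min ratio relative to oxytocin controls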
OX1R antag-1 = OX1R (human) antagonism. O43613. OX1R-expressing cells, FRET antagonist read-out. inhibition, % at 6.6 µM. 330,000 compounds, 1.8% hits. AID 485270; in the data active = inhibition mostly above about 38%, no sharp cut-off; inactive = mostly below about 40%
OX1R antag-2 = blocks the human orexin 1 receptor | inhibition, % at 5 µM | CHO/OX1R cells, Fluo-8 calcium fluorescence, orexin A | 330,000 compounds, 0.43% hits;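 active = inhibition above its plate's threshold, mean inhibition of all tested compounds on the plate plus 3 SD, cut at about 37% in these data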
Each line names hits and unclear results; the compound was inactive in the other large screens. Rows were chosen to be rich in hits. Some 2.7% of all compounds tested hit in one or more screens of this group.

O=C(CCc1nnc(C2CCCCC2)o1)N1CCN(c2ccccc2F)CC1	CHO parental Ca 46
O=C(Oc1c(Cl)cc(Cl)c2cccnc12)c1ccco1	CHO parental Ca 33.6
CC(=O)Nc1ccc(Br)c2ccccc12	none
CCOc1cc(/C=C2\SC(=S)N(NS(=O)(=O)c3ccc(C)cc3)C2=O)ccc1O	none
COc1ccc(CCNc2nc(C)nc3c2oc2ccccc23)cc1OC	CHO parental Ca 58, OX1R antag-1 54
C/C(=N\NC(=S)NC1CCCCC1)c1ccc(OC(F)F)cc1OC(F)F	CHO parental Ca 40.8
COc1ccc(NC(=O)Nc2cccc([N+](=O)[O-])c2)cc1Cl	OX1R antag-1 73.8
O=C(NC1CCCC1)C(c1ccccc1)N(C(=O)c1csnn1)c1ccccc1F (centres undefined)	none
C/C(CC(=O)Nc1ccc(F)cc1)=N\NC(=O)COc1ccccc1	none
COc1ccc(N/C=C2\CCc3ccccc3C2=O)cc1	OX1R antag-1 39
Cc1cc(NC(=O)c2cc3cccc([N+](=O)[O-])c3[nH]2)ccc1F	OX1R antag-1 46.0
CCOc1ccc(OCC(=O)OCC(=O)NNC(=O)c2ccc([N+](=O)[O-])cc2)cc1	OX1R antag-1 56.8
O=C(CCN1C(=O)/C(=C/c2cccs2)SC1=S)Nc1cccc(O)c1	none
COCCn1c(SC(C)C(=O)Nc2ccc(Cl)cn2)nnc1-c1ccncc1 (centres undefined)	none
O=C(NCc1ccccc1CN1CCCC1)c1cccc(N2CCCC2=O)c1	none
CCc1ccc(-c2cc(C)no2)cc1S(=O)(=O)NCc1ccc(OC)c(OC)c1	none
CCN(C[C@H]1N[C@@](Cc2ccccc2)(C(=O)OC)[C@H]2C(=O)N(Cc3ccccc3)C(=O)[C@@H]12)C(=O)Nc1ccc(C(F)(F)F)cc1	OX1R antag-1 36.9
Oc1ccc(Nc2nc3ccccc3nc2Nc2ccc(O)cc2)cc1	CHO parental Ca 35
CCn1c(SCC(=O)c2ccc3c(c2)OCCO3)nnc1-c1ccco1	none
COCc1cc(C)nc(SCC(=O)Nc2ccccc2N2CCOCC2)c1C#N	none
CCOC(=O)c1c(NC(=O)CSc2nc3ccccc3s2)sc(C(C)=O)c1C	CHO parental Ca 36.2
CC1CCN(C(=O)c2ccccc2NS(=O)(=O)c2ccccc2)CC1	OX1R antag-1 50.3
CC(C)(C)c1ccc(S(=O)(=O)N2CCN(C(=O)C3=COCCO3)CC2)cc1	none
Cc1nc2c(c(=O)c3ccccc3n2C)c(=O)n1-c1ccccc1	none
CCCC(=O)Nc1nc2ccc3nc(C)sc3c2s1	none
O=C1c2ccccc2C(=O)N1CCN1CCOCC1	none
O=C1c2ccccc2C(=O)c2c(Nc3ccc(CCO)cc3)ccc(O)c21	none
COC(=O)c1ccccc1-c1c2ccc(=N)cc-2oc2cc(N)ccc12	CHO parental Ca 102, V1R ag counter active, OXTR ag active, OX1R antag-1 30, OX1R antag-2 112
O=C(CSc1nnc2ccc(-c3ccncc3)nn12)c1cccs1	OX1R antag-1 44
Cc1ccc(S(=O)(=O)Nc2cc(C(C(=O)OC(C)C)C(=O)C(F)(F)F)c(O)c3ccccc23)c(C)c1 (centres undefined)	CHO parental Ca 31, OX1R antag-1 114, OX1R antag-2 51
Nc1nc(N)c2ncc(C(=O)CCc3ccccc3)nc2n1	none
Cc1ccc2nc3c(cc(C(=O)NC4CCCCC4)c(=N)n3C3CCCCC3)c(=O)n2c1	none
CC(C)c1cc(C(=O)Nc2cc(Br)ccc2O)no1	CHO parental Ca 29.7

Compound activity as filed in PubChem BioAssay.
